Experiment [1] has as its system Human immunodeficiency virus 1. The experiment in a line: Antiviral activity by observing cytopathic effect induced by HIV-1 strain IIIB in de novo infected MT-4 cells. Type of experiment: functional, organism-based. Conditions: Human immunodeficiency virus 1, MT4. (Cytopathic effects are the visible damage that an infection or toxin causes in cultured cells.)
Experiment [2] deals with Human immunodeficiency virus type 1 protease (Human immunodeficiency virus 1, UniProt Q72874). The experiment in a line: Inhibitory constant against HIV-1 protease. Summed up:
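HIV-1 proteinase expressed in E. coli JM 105 and purified to homogeneity. Initial rates were taken from the absorbance decrease at 298 nm. IC50 came from a fit of the initial velocities. Ki was derived from IC50 accounting for enzyme, substrate and Km. Mean of two determinations.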

The test system of experiment [3] is MT4. The experiment in a line: Antiviral activity by analysis of p24 antigen concentration for HIV-1 strain IIIB in de novo infected MT-4 cells. Type of experiment: functional, cell-based. Conditions: Homo sapiens.
The target in the next experiment is T1, Renin (Homo sapiens, UniProt P00797).
T1 sequence (P00797 whole entry): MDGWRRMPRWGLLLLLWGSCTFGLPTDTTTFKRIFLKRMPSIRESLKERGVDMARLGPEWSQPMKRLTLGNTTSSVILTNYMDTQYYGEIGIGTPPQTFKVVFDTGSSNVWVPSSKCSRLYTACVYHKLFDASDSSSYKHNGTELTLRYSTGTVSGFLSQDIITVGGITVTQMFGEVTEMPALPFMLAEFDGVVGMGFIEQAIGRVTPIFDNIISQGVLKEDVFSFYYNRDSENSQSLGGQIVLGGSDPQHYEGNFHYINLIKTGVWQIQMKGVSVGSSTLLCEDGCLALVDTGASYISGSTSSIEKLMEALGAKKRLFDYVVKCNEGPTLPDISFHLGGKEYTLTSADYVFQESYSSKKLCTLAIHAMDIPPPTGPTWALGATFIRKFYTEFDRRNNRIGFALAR
Description: Selectivity for their inhibitory potency against human renin.

Experiment [4] concerns MT4. Description: Antiviral activity by analysis of p26 antigen concentration for HIV-2 strain EHO, replication in MT-4 cells. It is filed as functional, cell-based. Conditions: Homo sapiens.
Another experiment has as its target Pepsin A (Sus scrofa, UniProt P00791). Description: Selectivity for their inhibitory potency against porcine pepsin. In a few lines: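 Porcine pepsin assayed in 0.1 M glycine–HCl, pH 2.0, with 0.5% hemoglobin substrate and [14C]methylhemoglobin tracer.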
In experiment [5] the target is T2, Cathepsin D (Homo sapiens, UniProt P07339). Description: (§1) Selectivity for their inhibitory potency against human cathepsin D.
T2 sequence (P07339 65-162 limits assumed): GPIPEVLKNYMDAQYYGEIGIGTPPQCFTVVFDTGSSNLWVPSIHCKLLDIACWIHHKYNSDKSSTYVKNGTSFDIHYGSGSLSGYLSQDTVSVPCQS
T2 sequence (P07339 169-412 limits assumed): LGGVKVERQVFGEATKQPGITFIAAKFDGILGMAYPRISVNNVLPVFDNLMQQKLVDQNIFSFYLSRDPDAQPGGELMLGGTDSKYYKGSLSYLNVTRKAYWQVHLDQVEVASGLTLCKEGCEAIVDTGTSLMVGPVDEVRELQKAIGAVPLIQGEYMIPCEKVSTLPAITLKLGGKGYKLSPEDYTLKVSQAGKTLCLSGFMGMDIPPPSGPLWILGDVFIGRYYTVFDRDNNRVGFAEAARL
For experiment [6], the target named is T2, Cathepsin D. Described as §1. Type of experiment: functional.

The structures appear in SMILES notation. Where only a bound is given, the exact number is not on record here.

Sequence of Pepsin A (P00791 whole entry): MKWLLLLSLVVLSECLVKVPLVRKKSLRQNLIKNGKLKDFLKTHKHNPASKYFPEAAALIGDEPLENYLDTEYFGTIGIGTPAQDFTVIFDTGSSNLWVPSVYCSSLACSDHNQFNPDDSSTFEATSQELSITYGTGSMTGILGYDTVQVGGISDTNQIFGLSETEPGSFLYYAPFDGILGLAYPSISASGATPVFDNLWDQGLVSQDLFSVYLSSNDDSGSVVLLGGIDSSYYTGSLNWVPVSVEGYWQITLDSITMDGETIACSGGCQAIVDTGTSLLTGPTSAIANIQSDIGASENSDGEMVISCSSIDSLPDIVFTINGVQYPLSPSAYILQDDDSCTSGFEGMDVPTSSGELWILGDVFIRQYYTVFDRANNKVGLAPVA

`COc1ccc(CN[C@@H](C(=O)N[C@H](C(=O)NCc2nc3ccccc3[nH]2)C(C)C)[C@H](O)[C@H](Cc2ccccc2)NC(=O)[C@@H](NC(=O)C(C)Oc2ccccc2)C(C)(C)C)cc1` (some centres not stated): the IC50 (commonly the concentration at which inhibition is half-maximal) is 38 nM in experiment [1]; 7.9 nM in the experiment on MT4 [3]; over 10000 nM on Renin; 470 nM in the experiment with MT4 [4]; over 10000 nM against Pepsin A; 2000 nM against Cathepsin D [5]. Also, the affinity in experiment [2] corresponds to a Ki of 6 nM.
With `CC(C)[C@H](NC(=O)[C@H](NCc1ccccc1)[C@H](O)[C@H](Cc1ccccc1)NC(=O)[C@@H](NC(=O)OCc1ccccc1)C(C)(C)C)C(=O)NCc1ccccc1`, the IC50 is 320 nM in experiment [1]; 93 nM in the experiment on MT4 [3]; over 10000 nM on Renin; 1400 nM with MT4 [4]; over 10000 nM on Pepsin A; 60 nM on Cathepsin D [5]. Further, in experiment [2], the Ki – broadly, a measure of affinity in units of concentration, obtained from inhibition or displacement – was determined as 9.2 nM.
As for `CC(C)[C@H](NC(=O)[C@H](NCc1ccc(Cl)cc1)[C@H](O)[C@H](Cc1ccccc1)NC(=O)[C@@H](NC(=O)OCc1ccccc1)C(C)(C)C)C(=O)NCc1nc2ccccc2[nH]1`, the IC50 in experiment [1] is 34 nM; in the experiment with MT4 [3], 11.3 nM; at Renin it was over 10000 nM; with MT4 [4], 240 nM; against Pepsin A, over 10000 nM; against Cathepsin D [5], 1800 nM. For the same compound, the inhibitory constant (Ki) in experiment [2] amounted to 7.5 nM.
Regarding `COc1ccc(CN[C@@H](C(=O)N[C@H](C(=O)NCc2nc3ccccc3[nH]2)C(C)C)[C@H](O)[C@H](Cc2ccccc2)NC(=O)[C@@H](NC(=O)OCc2ccccc2)C(C)C)cc1`, the IC50 in experiment [1] is 25 nM; with MT4 [3], 9.7 nM; against Renin, over 10000 nM; in the experiment on MT4 [4], 460 nM; at Pepsin A, over 10000 nM; on Cathepsin D [5], 380 nM. The Ki in experiment [2] worked out at 3.4 nM.
In the case of `COc1ccc(CN[C@@H](C(=O)N[C@H](C(=O)NCc2ccccc2)C(C)C)[C@H](O)[C@H](Cc2ccccc2)NC(=O)[C@@H](NC(=O)OCc2ccccc2)C(C)C)cc1`, the IC50 in experiment [1] is 320 nM; in the experiment with MT4 [3], 132 nM; against Renin, over 10000 nM; in the experiment with MT4 [4], 810 nM; at Pepsin A, over 10000 nM; against Cathepsin D [5] it was 110 nM. For the same compound, the Ki in experiment [2] was 7.4 nM.
With `COc1ccc(CN[C@@H](C(=O)N[C@H](C(=O)NCc2nc3ccccc3[nH]2)C(C)C)[C@H](O)[C@H](Cc2ccccc2)NC(=O)[C@@H](NC(=O)CCc2ccc(O)cc2)C(C)(C)C)cc1`, the IC50 in experiment [1] is 96 nM; in the experiment on MT4 [3], 21 nM; against Renin, over 10000 nM; at Pepsin A it was over 10000 nM; against Cathepsin D [5] it was over 10000 nM. Further, the affinity in experiment [2], expressed as Ki, was 13 nM.
As to `CC(C)[C@H](NC(=O)OCc1ccccc1)C(=O)N[C@@H](Cc1ccccc1)[C@@H](O)[C@@H](NCc1ccccc1)C(=O)N[C@H](C(=O)NCc1ccccc1)C(C)C`, the IC50 in experiment [1] is 580 nM; in the experiment with MT4 [3], 315 nM; against Cathepsin D [6], 35 nM; against Renin, over 10000 nM; in the experiment with MT4 [4], over 3000 nM; against Pepsin A, over 10000 nM. The Ki in experiment [2] stood at 6.1 nM.
Take `COc1ccc(CN[C@@H](C(=O)N[C@H](C(=O)NCc2nc3ccccc3[nH]2)C(C)C)[C@H](O)[C@H](Cc2ccccc2)NC(=O)[C@@H](NC(=O)OCc2ccccc2)C(C)(C)C)cc1`: the IC50 in experiment [1] is 14 nM; with MT4 [3] it was 5.4 nM; on Renin, over 10000 nM; in the experiment on MT4 [4], 385 nM; against Pepsin A it was over 10000 nM; at Cathepsin D [5], 1000 nM. Further, the Ki in experiment [2] worked out at 4.6 nM.
Compound `CC(C)[C@H](NC(=O)OCc1ccccc1)C(=O)N[C@@H](Cc1ccccc1)[C@@H](O)[C@@H](NCc1ccccc1)C(=O)N[C@@H](CC(N)=O)C(=O)NCc1ccccc1` gave an IC50 in experiment [1] of over 3000 nM. This compound also registered a Ki in experiment [2] of 42 nM.

The record behind these values is ChEMBL document CHEMBL1127464, “Inhibitors of HIV-1 proteinase containing 2-heterosubstituted 4-amino-3-hydroxy-5-phenylpentanoic acid: synthesis, enzyme inhibition, and antiviral activity” (J Med Chem, 1994).
